Measured values reported in PubChem BioAssay.
The source made the active and inactive calls.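 Rule for the calls, unless noted: active = GFP response above 150% of the DMSO level; inconclusive = fewer than 70 events counted for a yeast strain; inactive = the rest.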

Key:
[1] = RPL19A-GFP modulators, yeast TOR pathway, confirmation, cell-based, S. cerevisiae, flow cytometry, cherry picks, mother/daughter gates (AID 2270;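 active = GFP response below 50% of the DMSO control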); details: S. cerevisiae RPL19A-GFP strain, 3 h, at 10 µM, stronger effect = lower value, 100 = same GFP as DMSO wells
[2] = LAP4-GFP expression modulators in yeast, confirmation, cell-based, cherry picks, flow cytometry, mother/daughter gates (AID 2271;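 active = GFP response above 150% of the DMSO control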;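 note: ratio of sample to DMSO plate mean so 100% equals DMSO level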); details: S. cerevisiae LAP4-GFP strain, 3 h, at 10 µM, stronger effect = higher value, 100 means same as DMSO control
Outline: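 Measured by: GFP by flow cytometry. Test system: GFP-fusion yeast strain. Input: yeast cells seeded at OD600 of 0.2. Timing: 30 °C, 3 h compound incubation, rotating. Buffer or medium: synthetic complete medium for yeast. Benchmarks: DMSO-only negative wells, rapamycin 400 ng/mL positive wells. Compound: 10 µM single dose.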

[3] = modulators of MEP2-GFP levels in yeast, confirmation, S. cerevisiae, flow cytometry GFP, cherry picks (AID 2272;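 active = GFP response above 150% of the DMSO control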;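 note: ratio of well signal to plate DMSO mean so 100% equals DMSO level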); details: S. cerevisiae MEP2-GFP strain, 3 h, at 10 µM, stronger effect = higher value
[4] = AGP1-GFP expression modulators, hit retest, confirmation, cell-based, flow cytometry, S. cerevisiae, cherry picks (AID 2273);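 note: median GFP channel fluorescence over the whole cell population gate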; details: S. cerevisiae AGP1-GFP strain, 3 h, at 10 µM
[5] = modulators of CIT2-GFP expression in yeast, confirmation, S. cerevisiae, GFP fusion, cherry picks, mother/daughter gates (AID 2274); details: S. cerevisiae CIT2-GFP strain, flow cytometry, 3 h, at 10 µM, stronger effect = higher value
[6] = measured here: daughter cell gate
[7] = measured here: mother cell gate
[8] = measured here: daughter cell gate response
[9] = measured here: mother cell gate response

Row | Structure (SMILES) | GFP response vs DMSO [1] | GFP response vs DMSO [1, 6] [%] | GFP response vs DMSO [1, 7] [%] | GFP response relative to DMSO [2] | GFP response relative to DMSO [2, 8] [%] | GFP response relative to DMSO [2, 9] [%] | GFP response vs DMSO [3] | GFP response, % of DMSO [4] | GFP response, % of DMSO [5] | GFP response, % of DMSO [5, 6] [%] | GFP response, % of DMSO [5, 7] [%]
1 | COc1ccc(N2C(=O)C(Cl)=C(NCc3ccccc3)C2=O)cc1 | 96.5% (inactive) | 93 | 95.9 | 111% (inactive) | 111 | 112 | 99.3% (inactive) | 95.9% (inactive) | 91.7% (inactive) | 92.3 | 90.4
2 | COc1ccc(/C=N/Nc2nc(-c3cccnc3)nc3ccccc23)cc1OC | 100% (inactive) | 99.3 | 102 | 129% (inactive) | 130 | 129 | 137% (inactive) | 104% (inactive) | 144% (inactive) | 143 | 141
3 | COc1cc(/C=C2\C(=O)ON=C2c2ccc(Cl)cc2)ccc1O | 105% (inactive) | 106 | 99.4 | 126% (inactive) | 122 | 128 | 102% (inactive) | 100% (inactive) | 108% (inactive) | 114 | 99.8
4 | COc1cccc(-c2noc(-c3cccnc3)n2)c1 | 97.2% (inactive) | 97.1 | 96.3 | 102% (inactive) | 102 | 100 | 101% (inactive) | 97.3% (inactive) | 103% (inactive) | 105 | 102
5 | CN(C(=O)c1ccccc1Cl)c1ccccc1 | 100% (inactive) | 100 | 98.8 | 94.1% (inactive) | 96 | 93.4 | 97.2% (inactive) | 103% (inactive) | 101% (inactive) | 103 | 102
6 | Cc1cccc(N2C(=O)CC(Sc3nc(C)c4c(n3)CCCC4)C2=O)c1 (stereo unspecified) | 96.8% (inactive) | 95.4 | 97.2 | 94.1% (inactive) | 94.4 | 95.1 | 102% (inactive) | 95% (inactive) | 99.7% (inactive) | 99.1 | 99.7
7 | CCS(=O)(=O)Nc1cccc(C2=NN(S(C)(=O)=O)C(c3ccccc3)C2)c1 (stereo unspecified) | 100% (inactive) | 101 | 100 | 110% (inactive) | 105 | 112 | 120% (inactive) | 112% (inactive) | 111% (inactive) | 112 | 110
8 | O=S(=O)(c1cccc(C(F)(F)F)c1)c1ccc(O)cn1 | 98.8% (inactive) | 99.4 | 98.5 | 96.7% (inactive) | 99.2 | 95.1 | 100% (inactive) | 94.7% (inactive) | 104% (inactive) | 106 | 103
9 | COc1ccc(C(=O)Nc2cccc(C)c2)cc1 | 98.2% (inactive) | 99.3 | 96.9 | 109% (inactive) | 108 | 107 | 108% (inactive) | 101% (inactive) | 111% (inactive) | 108 | 108
10 | Cn1cc(/C=C/c2cc[n+](C)cc2)c2cc(Cl)ccc21 | 99.2% (inactive) | 97.9 | 100 | 111% (inactive) | 112 | 110 | 122% (inactive) | 111% (inactive) | 125% (inactive) | 128 | 124
11 | COc1ccc(-c2ccc(SCC(=O)N3c4ccccc4CC3C)nn2)cc1OC (stereo unspecified) | 99.1% (inactive) | 98 | 99.3 | 100% (inactive) | 101 | 101 | 102% (inactive) | 99.3% (inactive) | 96.4% (inactive) | 96.4 | 95.6
12 | Cc1ccc(-c2nc(NC(=O)c3nn(C)cc3[N+](=O)[O-])sc2C)cc1C | 101% (inactive) | 101 | 102 | 95.3% (inactive) | 92.2 | 99.5 | 97.5% (inactive) | 95.4% (inactive) | 93.5% (inactive) | 94.6 | 93.3
13 | COc1ccc(N=Cc2nc(-c3ccccc3)oc2OC(=O)c2ccccc2)cc1 | 101% (inactive) | 101 | 101 | 108% (inactive) | 104 | 111 | 94.4% (inactive) | 98.1% (inactive) | 93.4% (inactive) | 92.1 | 91.8
14 | Cc1ccc(/C=C/C(=O)c2ccc(C)cc2)cc1 | 97.2% (inactive) | 96.2 | 99.3 | 98.8% (inactive) | 99.3 | 96.5 | 99.5% (inactive) | 98.2% (inactive) | 102% (inactive) | 102 | 103
15 | Cc1cccc(NC(=O)c2ccccc2O)c1C | 97.3% (inactive) | 94.7 | 96.9 | 112% (inactive) | 104 | 116 | 99.3% (inactive) | 98.4% (inactive) | 95.8% (inactive) | 95.8 | 94.9
16 | COc1ccc(-c2csc(Nc3ncccc3C)n2)cc1 | 95.6% (inactive) | 92.1 | 95.3 | 107% (inactive) | 104 | 109 | 98.3% (inactive) | 88.6% (inactive) | 103% (inactive) | 105 | 99.7
17 | COc1ccccc1CNC(=O)CS(=O)Cc1nc(-c2ccc(OC)c(OC)c2)oc1C (stereo unspecified) | 97.2% (inactive) | 97.4 | 98 | 96.7% (inactive) | 97.6 | 96.1 | 105% (inactive) | 97.6% (inactive) | 104% (inactive) | 108 | 103
18 | O=C(NCCCSc1ccccc1)c1cc(Br)ccc1O | 97.8% (inactive) | 97.1 | 99.2 | 106% (inactive) | 104 | 108 | 100% (inactive) | 93.3% (inactive) | 98.3% (inactive) | 99.1 | 99.7
19 | CC1=NNC(=O)/C1=C\c1cn(-c2ccccc2)nc1-c1cccs1 | 92.6% (inactive) | 88 | 89.6 | 288% (active) | 122 | 269 | 103% (inactive) | 120% (inactive) | 119% (inactive) | 93.8 | 114
20 | Cc1nn(C(=O)c2ccco2)c(C)c1Sc1ccccc1 | 95.6% (inactive) | 97 | 94.4 | 97.7% (inactive) | 99 | 95.4 | 101% (inactive) | 97% (inactive) | 98.6% (inactive) | 99.3 | 98.2
21 | CC(C)n1c(=S)[nH]c2c1c(=O)[nH]c(=O)n2C | 98.8% (inactive) | 97.3 | 99.8 | 99.8% (inactive) | 102 | 101 | 100% (inactive) | 104% (inactive) | 100% (inactive) | 99.7 | 102
22 | Oc1c(Br)cc(Br)cc1C=Nc1cccc2ncccc12 | 104% (inactive) | 93.9 | 98.6 | 125% (inactive) | 110 | 126 | 103% (inactive) | 95.7% (inactive) | 97.3% (inactive) | 99.2 | 89.5
23 | CCCc1[nH]nc2c1C(c1ccc(OC(=O)c3ccco3)cc1)C(C#N)=C(N)O2 (stereo unspecified) | 99.9% (inactive) | 101 | 101 | 91.9% (inactive) | 92.2 | 91.6 | 124% (inactive) | 102% (inactive) | 105% (inactive) | 108 | 105
24 | c1cnc2c(SCc3ccc(-c4nnco4)cc3)cccc2c1 | 98.2% (inactive) | 96.4 | 97.5 | 108% (inactive) | 108 | 110 | 106% (inactive) | 104% (inactive) | 94.4% (inactive) | 90.5 | 96
25 | CCOc1cc(C(=O)N2CCN(c3ccc(C(C)=O)cc3)CC2)cc(OCC)c1OCC | 91.8% (inactive) | 91.2 | 89.8 | 126% (inactive) | 110 | 125 | 109% (inactive) | 104% (inactive) | 106% (inactive) | 105 | 105
26 | CCS(=O)(=O)N1N=C(c2ccccc2)CC1c1ccc2nccnc2c1 (stereo unspecified) | 98.4% (inactive) | 98.9 | 99.3 | 105% (inactive) | 103 | 104 | 116% (inactive) | 104% (inactive) | 105% (inactive) | 105 | 107
